Measurements as given in ChEMBL document CHEMBL1135644, “Effect of spermine conjugation on the cytotoxicity and cellular transport of acridine” (J Med Chem, 2002).
pIC50, pKi: −log10 of the molar value.

Key:
[1] = test system: Nucleic Acid; experiment: Drug concentration required to produce 50% inhibition of fluorescence bound ethidium to CT-DNA (1.26:1) (+/-SEM 5%); type: functional; conditions: Bos taurus
Procedure, shortened: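 Ethidium displacement: 1 μM CT-DNA with 1.26 μM ethidium bromide; conjugate stock added serially. Fluorescence was read at excitation 546 nm and emission 595 nm. The value is the conjugate concentration cutting DNA-bound ethidium fluorescence by 50%. Mean of three determinations (±5%).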

[2] = test system: L1210; experiment: Cellular uptake of conjugates in L1210 cells (control) at a concentration of 2 uM (+/-15% SEM); type: functional, cell-based; conditions: Mus musculus
Procedure, shortened: (§1)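 L1210 cells were seeded at 2 × 10^5 cells/mL with conjugate added at seeding, in medium containing 2 mM aminoguanidine, and cultured 24 h. Washed cells were extracted in 0.2 N HClO4/2 M NaCl for 16 h at 4 °C. Intracellular conjugate was quantified by fluorimetry and expressed as nmol/mg protein. Mean of three determinations (±15%).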

[3] = test system: L1210; experiment: In vitro 50% cell growth inhibition by the compound in L1210 cells with 5 mM DFMO addition; type: functional, cell-based; conditions: Mus musculus
Procedure, shortened: (§2)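 L1210 cells were seeded at 5 × 10^4 cells/mL, and conjugate plus 5 mM DFMO were added at seeding with 2 mM aminoguanidine present. After 48 h, growth was read by MTT at 540 nm relative to DFMO-only controls.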

[4] = test system: CHO-MG; experiment: In vitro 50% cell growth inhibition by the compound in CHO-MG cells; type: functional, cell-based; conditions: Cricetulus griseus
Procedure, shortened: (§3)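 CHO or CHO-MG cells were trypsinized and plated singly at 2 × 10^3 cells/mL in RPMI 1640/10% FCS with 2 mM aminoguanidine (proline for CHO-MG). Conjugates were added after overnight incubation, with 48 h exposure. Growth was read by MTT formazan absorbance at 540 nm relative to untreated controls. The value is the concentration giving 25% or 50% growth inhibition.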

[5] = test system: L1210; experiment: Cellular uptake of conjugates in L1210 cells in presence of 500 uM SPD at a concentration of 1 uM (+/-15% SEM); type: functional, cell-based; conditions: Mus musculus
Procedure, shortened: (§4)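 Same as the L1210 uptake assay: seeded at 2 × 10^5 cells/mL, conjugate plus 500 μM spermidine added together at seeding, 24 h exposure. Extraction in HClO4/NaCl, fluorimetric quantitation, normalized to protein. Mean of three determinations (±15%).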

[6] = test system: CHO; experiment: Cellular uptake of conjugates in CHO cells at a concentration of 0.5 uM (+/-15% SEM); type: functional, cell-based; conditions: Cricetulus griseus
Procedure, shortened: (§5)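 Conjugates added 24 h after seeding (1 × 10^5 cells/mL, RPMI 1640 with 10% FCS and 2 mM aminoguanidine; proline added for CHO-MG) and left for 24 h. Cells were washed in 0.14 M NaCl, sonicated in 0.2 N HClO4/2 M NaCl and held 16 h at 4 °C. Conjugate in the supernatant was measured by fluorimetry against standards and expressed per mg protein (Folin). Mean of three determinations (±15%).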

[7] = test system: L1210; experiment: In vitro 50% cell growth inhibition by the compound in L1210 cells; type: functional, cell-based; conditions: Mus musculus
Procedure, shortened: (§6)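 L1210 cells were seeded at 5 × 10^4 cells/mL with conjugate added at seeding, in medium with 2 mM aminoguanidine, for 48 h exposure. Growth was measured by MTT absorbance at 540 nm relative to untreated controls.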

[8] = test system: CHO; experiment: In vitro 50% cell growth inhibition by the compound in CHO cells; type: functional, cell-based; conditions: Cricetulus griseus; procedure, shortened: as §3
[9] = test system: L1210; experiment: In vitro 25% cell growth inhibition by the compound in L1210 cells; type: functional; conditions: Mus musculus; procedure, shortened: as §6
[10] = test system: L1210; experiment: Cellular uptake of conjugates in L1210 cells (control) at a concentration of 1 uM (+/-15% SEM); type: functional, cell-based; conditions: Mus musculus; procedure, shortened: as §1
[11] = test system: L1210; experiment: Cellular uptake of conjugates in L1210 cells in presence of 500 uM SPD at a concentration of 0.5 uM (+/-15% SEM); type: functional, cell-based; conditions: Mus musculus; procedure, shortened: as §4
[12] = Ratio of cellular uptake in CHO cells to that of CHO-MG cells.; type: functional
[13] = test system: L1210; experiment: In vitro 25% cell growth inhibition by the compound in L1210 cells with 5 mM DFMO addition; type: functional; conditions: Mus musculus; procedure, shortened: as §2
[14] = test system: L1210; experiment: Inhibition of [14C]SPD uptake by the compound in 5 min initial rate transport assay in L1210 cells; type: functional, cell-based, Mus musculus
[15] = test system: CHO-MG; experiment: Cellular uptake of conjugates in CHO-MG cells at a concentration of 0.5 uM (+/-15% SEM); type: functional, cell-based; conditions: Cricetulus griseus; procedure, shortened: as §5
[16] = test system: L1210; experiment: Cellular uptake of conjugates in L1210 cells (control) at a concentration of 0.5 uM (+/-15% SEM); type: functional, cell-based; conditions: Mus musculus; procedure, shortened: as §1
[17] = test system: L1210; experiment: Cellular uptake of conjugates in L1210 cells (control) at a concentration of 10 uM (+/-15% SEM); type: functional, cell-based; conditions: Mus musculus; procedure, shortened: as §1
[18] = test system: L1210; experiment: Cellular uptake of conjugates in L1210 cells in presence of 500 uM SPD at a concentration of 5 uM (+/-15% SEM); type: functional, cell-based; conditions: Mus musculus; procedure, shortened: as §4
[19] = test system: CHO; experiment: In vitro 50% cell growth inhibition by the compound in CHO cells (control); type: functional, cell-based; conditions: Cricetulus griseus; procedure, shortened: as §3
[20] = test system: L1210; experiment: Cellular uptake of conjugates in L1210 cells pretreated with 5 mM DFMO at a concentration of 10 uM (+/-15% SEM); type: functional, cell-based; conditions: Mus musculus
Procedure, shortened: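 L1210 cells were seeded at 10^5 cells/mL in medium with 5 mM DFMO, and conjugates were added 24 h later. Cells were harvested after a further 24 h, extracted in 0.2 N HClO4/2 M NaCl and assayed by fluorimetry, expressed per mg protein. Mean of three determinations (±15%).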

[21] = Ratio of cellular uptake in CHO cells to that of CHO-MG cells at 10 uM; type: functional
[22] = test system: L1210; experiment: In vitro 50% cell growth inhibition by the compound in L1210 cells (control) with 5 mM DFMO addition; type: functional, cell-based; conditions: Mus musculus; procedure, shortened: as §2
[23] = test system: CHO-MG; experiment: In vitro 50% cell growth inhibition by the compound in CHO-MG cells (control); type: functional, cell-based; conditions: Cricetulus griseus; procedure, shortened: as §3
[24] = Ratio of cellular uptake in CHO cells to that of CHO-MG cells at 2.5 uM; type: functional
[25] = test system: CHO-MG; experiment: Cellular uptake of conjugates in CHO-MG cells at a concentration of 2.5 uM (+/-15% SEM); type: functional, cell-based; conditions: Cricetulus griseus; procedure, shortened: as §5
[26] = test system: CHO-MG; experiment: Cellular uptake of conjugates in CHO-MG cells at a concentration of 10 uM (+/-15% SEM); type: functional, cell-based; conditions: Cricetulus griseus; procedure, shortened: as §5
[27] = test system: CHO; experiment: Cellular uptake of conjugates in CHO cells at a concentration of 10 uM (+/-15% SEM); type: functional, cell-based; conditions: Cricetulus griseus; procedure, shortened: as §5
[28] = test system: L1210; experiment: Cellular uptake of conjugates in L1210 cells in presence of 500 uM SPD at a concentration of 10 uM (+/-15% SEM); type: functional, cell-based; conditions: Mus musculus; procedure, shortened: as §4
[29] = test system: CHO; experiment: Cellular uptake of conjugates in CHO cells at a concentration of 2.5 uM (+/-15% SEM); type: functional, cell-based; conditions: Cricetulus griseus; procedure, shortened: as §5
[30] = test system: L1210; experiment: Cellular uptake of conjugates in L1210 cells (control) at a concentration of 5 uM (+/-15% SEM); type: functional, cell-based; conditions: Mus musculus; procedure, shortened: as §1

For `Cl.NCCCNCCCCNCCCNCCCCN=c1c2ccccc2[nH]c2ccccc12`, which Concentration for 50% ethidium displacement from DNA (C50) [1] is on record?
The Concentration for 50% ethidium displacement from DNA (C50) was 110 nM.

What about the Uptake (nM (mg of protein)-1) [2] of the same compound?
Its Uptake (nM (mg of protein)-1) is 0.491.

What about the pIC50 [3] of the same compound?
The pIC50 was 6.22.

What about the pIC50 [4] of the same compound?
Its pIC50 is 5.14.

What about the Uptake (nM (mg of protein)-1) [5] of the same compound?
Its Uptake (nM (mg of protein)-1) is 0.28.

And the Uptake (nM (mg of protein)-1) [6]?
Its Uptake (nM (mg of protein)-1) is 0.081.

And the pIC50 [7]?
Its pIC50 is 5.64.

And the pIC50 [8]?
The pIC50 was 5.64.

What about the IC25 [9] of the same compound?
Its IC25 is 1100 nM.

And the Uptake (nM (mg of protein)-1) [10]?
Its Uptake (nM (mg of protein)-1) is 0.362.

What about the Uptake (nM (mg of protein)-1) [11] of the same compound?
The Uptake (nM (mg of protein)-1) was 0.094.

What about the Ratio [12] of the same compound?
Its Ratio is 3.1.

And the IC25 [13]?
Its IC25 is 160 nM.

And the pKi [14]?
The pKi was 7.08.

And the Uptake (nM (mg of protein)-1) [15]?
Its Uptake (nM (mg of protein)-1) is 0.026.

What about the Uptake (nM (mg of protein)-1) [16] of the same compound?
The Uptake (nM (mg of protein)-1) was 0.193.

Which CC50 [1] does the source give for `NCCCNCCCCNCCCN` here?
Its CC50 is 6800 nM.

With `c1ccc2nc3ccccc3cc2c1` as the compound, how does the Concentration for 50% ethidium displacement from DNA (C50) [1] read?
Its Concentration for 50% ethidium displacement from DNA (C50) is 142000 nM.

Which Concentration for 50% ethidium displacement from DNA (C50) [1] does the source give for `Cl.NCCCNCCCCNCCCNCCCNC(=O)c1c2ccccc2nc2ccccc12` here?
Its Concentration for 50% ethidium displacement from DNA (C50) is 120 nM.

What about the Uptake (nM (mg of protein)-1) [17] of the same compound?
The Uptake (nM (mg of protein)-1) was 0.239.

What about the Uptake (nM (mg of protein)-1) [18] of the same compound?
Its Uptake (nM (mg of protein)-1) is 0.073.

What about the pIC50 [19] of the same compound?
The pIC50 was 4.52.

And the Uptake (nM (mg of protein)-1) [20]?
The Uptake (nM (mg of protein)-1) was 0.587.

And the Ratio [21]?
The Ratio was 0.93.

What about the pIC50 [22] of the same compound?
The pIC50 was 5.66.

And the pIC50 [23]?
Its pIC50 is 4.46.

And the Ratio [24]?
The Ratio was 0.83.

And the Uptake (nM (mg of protein)-1) [25]?
Its Uptake (nM (mg of protein)-1) is 0.017.

What about the pIC50 [7] of the same compound?
The pIC50 was 4.37.

And the IC25 [9]?
The IC25 was 22000 nM.

And the IC25 [13]?
Its IC25 is 90 nM.

And the pKi [14]?
The pKi was 7.01.

What about the Uptake (nM (mg of protein)-1) [26] of the same compound?
The Uptake (nM (mg of protein)-1) was 0.108.

What about the Uptake (nM (mg of protein)-1) [27] of the same compound?
Its Uptake (nM (mg of protein)-1) is 0.1.

What about the Uptake (nM (mg of protein)-1) [28] of the same compound?
The Uptake (nM (mg of protein)-1) was 0.221.

And the Uptake (nM (mg of protein)-1) [29]?
The Uptake (nM (mg of protein)-1) was 0.014.

And the Uptake (nM (mg of protein)-1) [30]?
Its Uptake (nM (mg of protein)-1) is 0.086.
